Test [1] addresses T1, Progesterone receptor (Oryctolagus cuniculus) (UniProt P06186).
T1 sequence (whole entry): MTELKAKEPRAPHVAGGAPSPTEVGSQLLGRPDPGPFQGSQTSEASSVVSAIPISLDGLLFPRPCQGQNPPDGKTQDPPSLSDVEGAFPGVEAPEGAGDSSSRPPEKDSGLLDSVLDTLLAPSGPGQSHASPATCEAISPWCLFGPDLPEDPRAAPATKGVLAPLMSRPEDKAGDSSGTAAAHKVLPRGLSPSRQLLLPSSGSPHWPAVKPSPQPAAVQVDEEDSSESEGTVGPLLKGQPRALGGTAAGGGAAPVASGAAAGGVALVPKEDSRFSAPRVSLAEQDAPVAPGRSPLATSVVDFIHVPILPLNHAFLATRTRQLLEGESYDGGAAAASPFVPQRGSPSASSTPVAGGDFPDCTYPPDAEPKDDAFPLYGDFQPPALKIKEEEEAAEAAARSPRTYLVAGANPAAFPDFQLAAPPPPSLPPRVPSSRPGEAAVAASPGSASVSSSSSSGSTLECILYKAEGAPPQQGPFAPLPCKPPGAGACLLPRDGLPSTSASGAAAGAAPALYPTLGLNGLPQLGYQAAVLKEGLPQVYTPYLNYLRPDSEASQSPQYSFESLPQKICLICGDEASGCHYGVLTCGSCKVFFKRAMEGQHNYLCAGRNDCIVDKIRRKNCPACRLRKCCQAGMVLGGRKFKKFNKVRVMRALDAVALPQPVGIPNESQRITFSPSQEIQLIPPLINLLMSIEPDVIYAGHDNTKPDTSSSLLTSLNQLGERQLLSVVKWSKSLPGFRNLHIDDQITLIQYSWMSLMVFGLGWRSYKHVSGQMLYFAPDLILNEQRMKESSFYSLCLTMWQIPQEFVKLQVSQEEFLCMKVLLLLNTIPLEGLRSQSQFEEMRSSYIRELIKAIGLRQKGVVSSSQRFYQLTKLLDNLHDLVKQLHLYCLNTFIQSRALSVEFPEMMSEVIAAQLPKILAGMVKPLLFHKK
The experiment in a line: Relative binding affinity for Progesterone receptor of rabbit uterus cytosol, displacement of [3H]R5020 over 24 hr at 0C. The method in brief:
(§1)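 Uteri from estrogen-primed female New Zealand rabbits (1 kg, 50–55 days old) homogenised 1/50 in 10 mM Tris-HCl pH 7.4, 0.25 M sucrose. Cytosol spun at 105000g for 60 min at 4 °C, then incubated with 2.5 nM [3H]R 5020 for 24 h at 0 °C with 0–2500 nM competitor. Bound ligand taken by dextran-charcoal. RBA taken relative to progesterone.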
On the technique in general: Displacement assays read how much labelled ligand stays bound in the presence of the test substance.

In test [2] the target is T2, Estrogen receptor (Mus musculus) (UniProt O08537+P19785). Briefly: Relative binding affinity for Estrogen receptor of mouse uterus cytosol, displacement of [3H]estradiol over 2 hr at 0C. Type of test: protein assay. The method in brief: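 Cytosol from uteri of 18-day-old female Swiss mice (homogenised 1/50 w/v), incubated with 5 nM [3H]estradiol for 2 h at 0 °C with 0–2500 nM unlabeled competitor. Bound ligand separated by dextran-coated charcoal, 10 min at 0–4 °C, then centrifuged at 800g. RBA = (50%-displacing concentration of unlabeled estradiol / that of competitor) × 100. Mean of ≥3 experiments or 2 concordant.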
T2 sequence (O08537 whole entry, looked up): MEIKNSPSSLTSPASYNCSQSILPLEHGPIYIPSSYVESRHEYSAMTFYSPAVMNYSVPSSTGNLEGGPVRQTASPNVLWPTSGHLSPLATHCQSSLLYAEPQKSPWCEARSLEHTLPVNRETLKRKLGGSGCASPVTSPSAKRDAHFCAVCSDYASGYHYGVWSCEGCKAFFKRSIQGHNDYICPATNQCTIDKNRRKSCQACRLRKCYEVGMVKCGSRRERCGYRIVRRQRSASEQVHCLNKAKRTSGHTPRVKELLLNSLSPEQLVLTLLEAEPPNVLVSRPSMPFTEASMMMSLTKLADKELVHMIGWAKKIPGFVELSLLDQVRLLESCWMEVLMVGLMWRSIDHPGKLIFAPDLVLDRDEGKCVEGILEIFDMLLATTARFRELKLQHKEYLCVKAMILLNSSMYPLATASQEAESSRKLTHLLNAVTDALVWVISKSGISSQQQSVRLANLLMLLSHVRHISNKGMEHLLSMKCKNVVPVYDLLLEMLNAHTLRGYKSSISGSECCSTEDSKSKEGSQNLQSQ
T2 sequence (P19785 whole entry, looked up): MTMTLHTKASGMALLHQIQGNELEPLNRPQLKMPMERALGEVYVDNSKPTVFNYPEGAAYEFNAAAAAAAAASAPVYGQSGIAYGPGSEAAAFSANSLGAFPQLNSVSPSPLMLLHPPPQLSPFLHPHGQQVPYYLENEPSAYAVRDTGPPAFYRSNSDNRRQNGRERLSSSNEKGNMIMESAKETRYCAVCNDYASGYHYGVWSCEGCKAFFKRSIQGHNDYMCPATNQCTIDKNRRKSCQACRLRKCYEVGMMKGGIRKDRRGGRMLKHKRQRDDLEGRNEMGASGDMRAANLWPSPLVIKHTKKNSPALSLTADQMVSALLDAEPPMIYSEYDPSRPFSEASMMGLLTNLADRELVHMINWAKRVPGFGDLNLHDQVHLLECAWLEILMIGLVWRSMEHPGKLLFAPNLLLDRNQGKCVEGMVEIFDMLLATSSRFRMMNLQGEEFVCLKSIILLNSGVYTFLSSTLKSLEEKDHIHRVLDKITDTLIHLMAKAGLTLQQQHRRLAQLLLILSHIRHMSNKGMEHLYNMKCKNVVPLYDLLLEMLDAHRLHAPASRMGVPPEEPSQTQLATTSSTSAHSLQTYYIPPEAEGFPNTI

The target in test [3] is T3, Mineralocorticoid receptor (Rattus norvegicus) (UniProt P22199).
T3 sequence (whole entry): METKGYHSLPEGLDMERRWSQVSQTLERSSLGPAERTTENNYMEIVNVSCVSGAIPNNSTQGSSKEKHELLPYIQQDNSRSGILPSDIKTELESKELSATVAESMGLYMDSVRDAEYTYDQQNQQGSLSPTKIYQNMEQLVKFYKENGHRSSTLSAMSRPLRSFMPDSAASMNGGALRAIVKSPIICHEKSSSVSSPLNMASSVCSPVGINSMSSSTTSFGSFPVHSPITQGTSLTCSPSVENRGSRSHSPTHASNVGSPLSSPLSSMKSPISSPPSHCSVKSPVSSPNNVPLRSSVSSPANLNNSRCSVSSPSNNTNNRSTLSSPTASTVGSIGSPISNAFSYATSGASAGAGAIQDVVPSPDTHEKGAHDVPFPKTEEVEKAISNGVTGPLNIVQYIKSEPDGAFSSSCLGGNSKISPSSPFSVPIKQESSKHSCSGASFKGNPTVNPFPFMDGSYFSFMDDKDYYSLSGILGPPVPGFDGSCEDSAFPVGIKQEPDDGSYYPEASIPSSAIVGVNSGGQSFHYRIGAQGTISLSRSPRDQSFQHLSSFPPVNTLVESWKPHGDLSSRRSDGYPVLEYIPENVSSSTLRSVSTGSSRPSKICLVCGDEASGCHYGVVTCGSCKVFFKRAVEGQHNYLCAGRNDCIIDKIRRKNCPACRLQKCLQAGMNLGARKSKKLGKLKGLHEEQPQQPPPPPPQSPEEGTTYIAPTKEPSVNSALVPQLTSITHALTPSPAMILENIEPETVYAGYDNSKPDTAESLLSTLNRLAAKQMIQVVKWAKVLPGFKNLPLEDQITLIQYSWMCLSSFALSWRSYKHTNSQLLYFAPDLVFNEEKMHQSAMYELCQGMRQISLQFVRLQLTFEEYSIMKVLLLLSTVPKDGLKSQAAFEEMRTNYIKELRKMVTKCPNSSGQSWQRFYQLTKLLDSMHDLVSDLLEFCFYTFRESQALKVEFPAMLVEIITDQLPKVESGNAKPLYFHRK
The experiment in a line: Relative binding affinity for mineralocorticoid receptor of rat kidney homogenates, displacement of [3H]aldosterone over 30 min at 25 degree C. The gist of the method:
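Perfused kidneys from adrenalectomized (4–7 days) male Sprague–Dawley rats homogenised 1/3 in Krebs-Ringer phosphate buffer. Homogenate incubated with 2.5 nM [3H]aldosterone for 30 min at 25 °C with 0–2500 nM competitor, then centrifuged at 800g for 10 min at 0 °C. Bound ligand measured by dextran-charcoal. RBA relative to aldosterone = 100.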

The target in test [4] is T4, Androgen receptor (Rattus norvegicus) (UniProt P15207).
T4 sequence (whole entry): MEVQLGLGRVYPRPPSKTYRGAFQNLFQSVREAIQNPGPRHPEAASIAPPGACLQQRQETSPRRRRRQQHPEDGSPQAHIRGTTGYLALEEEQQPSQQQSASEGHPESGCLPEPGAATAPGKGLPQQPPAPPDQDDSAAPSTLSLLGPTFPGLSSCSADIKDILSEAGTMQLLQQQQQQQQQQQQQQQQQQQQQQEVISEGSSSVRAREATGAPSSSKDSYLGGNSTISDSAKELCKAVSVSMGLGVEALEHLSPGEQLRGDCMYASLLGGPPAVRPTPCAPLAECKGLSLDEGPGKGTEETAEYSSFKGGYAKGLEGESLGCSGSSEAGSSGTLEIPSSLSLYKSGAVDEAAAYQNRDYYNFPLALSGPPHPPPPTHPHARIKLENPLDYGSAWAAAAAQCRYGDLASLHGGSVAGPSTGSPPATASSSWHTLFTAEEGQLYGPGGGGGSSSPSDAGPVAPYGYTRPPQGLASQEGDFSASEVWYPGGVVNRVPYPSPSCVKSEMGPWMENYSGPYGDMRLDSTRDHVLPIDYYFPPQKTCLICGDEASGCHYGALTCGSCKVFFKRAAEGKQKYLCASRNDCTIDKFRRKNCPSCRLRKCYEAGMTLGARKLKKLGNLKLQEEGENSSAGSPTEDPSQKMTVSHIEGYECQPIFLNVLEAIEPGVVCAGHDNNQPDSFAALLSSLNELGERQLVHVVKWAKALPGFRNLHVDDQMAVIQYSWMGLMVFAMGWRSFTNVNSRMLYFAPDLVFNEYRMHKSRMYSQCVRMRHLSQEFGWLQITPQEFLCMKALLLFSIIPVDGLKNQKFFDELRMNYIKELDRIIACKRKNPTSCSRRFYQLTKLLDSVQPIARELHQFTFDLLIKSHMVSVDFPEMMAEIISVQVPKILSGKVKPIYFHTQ
The experiment in a line: Relative binding affinity for androgen receptor of rat prostate cytosol, displacement of [3H]R-1881 over 2 hr at 0C. The method in brief:
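Prostate from male Sprague–Dawley rats (140–160 g) castrated 24 h earlier, homogenised 1/5 w/v. Cytosol incubated with 2.5 nM [3H]R 1881 for 2 h at 0 °C with 0–2500 nM competitor. […] by dextran-coated charcoal (10 min, 0–4 °C; 800g). RBA is the ratio of 50%-displacing concentrations × 100, relative to testosterone.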

Test [5] has as its target T5, Glucocorticoid receptor (Rattus norvegicus) (UniProt P06536).
T5 sequence (whole entry): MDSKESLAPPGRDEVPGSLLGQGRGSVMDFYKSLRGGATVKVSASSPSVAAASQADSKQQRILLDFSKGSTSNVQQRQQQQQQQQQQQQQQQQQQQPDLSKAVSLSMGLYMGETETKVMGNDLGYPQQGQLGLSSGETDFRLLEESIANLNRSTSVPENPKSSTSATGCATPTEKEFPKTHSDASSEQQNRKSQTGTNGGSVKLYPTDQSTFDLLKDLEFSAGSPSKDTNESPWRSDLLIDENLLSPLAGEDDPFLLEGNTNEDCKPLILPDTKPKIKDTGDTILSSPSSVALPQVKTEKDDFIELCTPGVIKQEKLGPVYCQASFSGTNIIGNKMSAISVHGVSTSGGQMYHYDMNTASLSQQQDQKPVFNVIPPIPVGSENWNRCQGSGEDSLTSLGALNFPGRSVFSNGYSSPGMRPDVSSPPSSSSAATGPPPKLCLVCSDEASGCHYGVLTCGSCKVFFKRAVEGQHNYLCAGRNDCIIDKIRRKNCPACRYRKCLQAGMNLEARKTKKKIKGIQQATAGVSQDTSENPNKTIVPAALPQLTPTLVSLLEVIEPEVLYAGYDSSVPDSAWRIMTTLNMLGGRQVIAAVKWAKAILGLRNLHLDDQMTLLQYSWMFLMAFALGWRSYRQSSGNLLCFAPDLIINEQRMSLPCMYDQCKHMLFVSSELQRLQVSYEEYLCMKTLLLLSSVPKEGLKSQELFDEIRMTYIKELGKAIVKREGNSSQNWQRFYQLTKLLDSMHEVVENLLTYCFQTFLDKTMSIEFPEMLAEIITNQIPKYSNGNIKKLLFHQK
The experiment in a line: Relative binding affinity for glucocorticoid receptor of rat liver cytosol, displacement of [3H]dexamethasone over 4 hr at 0C. The method in brief: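 Rats (male Sprague–Dawley, 140–160 g) adrenalectomized 4–7 days earlier. Perfused liver homogenised 1/10 in Tris-sucrose buffer and spun at 105000g for 60 min at 4 °C. Cytosol incubated with 5 nM [3H]dexamethasone for 4 h at 0 °C with 0–2500 nM competitor. Dextran-charcoal separation used. RBA relative to dexamethasone = 100.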

Test [6] addresses T2, Estrogen receptor (Mus musculus). The experiment in a line: Binding affinity to Steroid Hormone Receptor was determined using [6,7-3H]estradiol as radioligand. It counts as protein assay. To be noted: tested as the 3H-labelled form. The gist of the method:
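Uteri came from 18-day-old female Swiss mice and were homogenized 1/50 (w/v). Uterine cytosol was labeled with 5 nM [3H]estradiol for 2 h at 0 °C with 0–2500 nM competing steroid. Bound radioactivity was measured after dextran-coated charcoal treatment and an 800g centrifugation. The 50%-inhibition concentrations gave RBA × 100 relative to estradiol (100). Results are means of ≥3 or two experiments.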

Test [7] concerns the target T1, Progesterone receptor (Oryctolagus cuniculus). Briefly: Binding affinity to Steroid Hormone Receptor was determined using [6,7-3H]R5020 as radioligand. The gist of the method: as §1
The target of test [8] is T3, Mineralocorticoid receptor (Rattus norvegicus). The experiment in a line: Binding affinity to Steroid Hormone Receptor was determined using [1,2-3 H]aldosterone as radioligand. The gist of the method:
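Rats were male Sprague–Dawley, 140–160 g, adrenalectomized 4–7 days. Perfused kidney was homogenized 1/3 (w/v) in Krebs-Ringer phosphate buffer. Homogenate was incubated with 2.5 nM [3H]aldosterone for 30 min at 25 °C with 0–2500 nM competitor, then spun at 800g for 10 min at 0 °C. Bound ligand was separated by dextran-coated charcoal. RBA = 100 × ratio of the 50%-displacing concentrations, with aldosterone set at 100.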

Test [9] deals with T4, Androgen receptor (Rattus norvegicus). The experiment in a line: Binding affinity to Steroid Hormone Receptor was determined using [6,7-3H] R 1881 as radioligand. To be noted: tested as the 3H-labelled form. The gist of the method:
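Prostate was taken from male Sprague–Dawley rats (140–160 g) castrated 24 h before and homogenized 1/5 (w/v). Cytosol was incubated with 2.5 nM [3H]R 1881 for 2 h at 0 °C with 0–2500 nM unlabeled competitor. Free ligand was removed with DCC (0.625% dextran–1.25% charcoal, 10 min, 0–4 °C, 800g spin). RBA is relative to testosterone = 100. Values are means of ≥3 experiments (SEM) or of two.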

Test [10] deals with T5, Glucocorticoid receptor (Rattus norvegicus).

The record followed here is ChEMBL document CHEMBL1121469, “Synthesis and biochemical screening of phenylselenium-substituted steroid hormones” (J Med Chem, 1980).

SMILES strings stand for the structures.

As to `CC12CCC(=O)C=C1CCC1C2CCC2(C)C1C[C@@H]([Se]c1ccccc1)C2O` (stereo not given in full), the RBA is 0.8 in test [1]; less than 0.1 in test [2]; 0.15 in test [3]; 0.33 in test [4]; 0.23 in [5].

On to `CCC(=O)[C@@]1(C)CC[C@H]2[C@@H]3CCC4=CC(=O)CCC4=C3CCC21C` (stereo not given in full), for which the Specific activity in test [6] is 57 Ci mM-1.

In the case of `C[C@]1(O)CC[C@H]2[C@@H]3CCC4=CC(=O)CCC4=C3C=C[C@@]21C`, in [7], the Specific activity is 56 Ci mM-1.

Take `CC12CCC(=O)C=C1CCC1C2CCC2(C)C1C[C@H]([Se]c1ccccc1)C2O` (stereo not given in full): the RBA is less than 0.1 in test [1]; less than 0.1 in test [2]; less than 0.1 in test [3]; 1.9 in test [4]; less than 0.1 in [5].

On to `C[C@]12CC[C@@H]3c4ccc(O)cc4CC[C@H]3[C@@H]1CC[C@@H]2O`, for which the Specific activity in test [8] was 50 Ci mM-1.

On to `CC12CCC(=O)C=C1CCC1C2C2CC3(C(O)O2)C(C(=O)CO)CCC13` (stereo not given), for which the Specific activity in test [9] is 53 Ci mM-1.

Take `C[C@@H]1C[C@H]2[C@@H]3CCC4=CC(=O)C=C[C@]4(C)[C@@]3(F)[C@@H](O)C[C@]2(C)[C@@]1(O)C(=O)CO`: the Specific activity in test [10] is 26 Ci mM-1.

In the case of `CC12CCC(=O)C=C1CCC1C2CCC2(C)C1CC[C@@H]2C(=O)C[Se]c1ccccc1` (stereo not given in full), the RBA was 59 in test [1]; less than 0.1 in test [2]; 2.1 in test [3]; 1.7 in test [4]; 0.6 in [5].

On to `CC(=O)[C@@]1([Se]c2ccccc2)CCC2C3CCC4=CC(=O)CCC4(C)C3CCC21C` (stereo not given in full), for which the RBA in [1] was 2.1; in [2] it was less than 0.1; in test [3], 0.23; in test [4], less than 0.1; in [5], less than 0.1.
